SF-1 act: SF-1 (human) activation; AID 522; CHO-K1 Gal4-SF-1 LBD luciferase reporter; % increase over DMSO SF-1-specific signal; 65,000 compounds, 1.9% hits; activation, % at 10 µM;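 active = activation above the mean activation of all tested compounds plus 3 SD, cut at about 50% in these data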
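Test system: transient Gal4-SF-1 LBD reporter, CHO-K1; Amount: 4,000 CHO-K1 cells per well; Doses: 10 µM only; Timing: compound exposure 20 h at 37 °C; Signal: luciferase light emission; Read-out basis: percent activation relative to DMSO median and mock-transfected background; Control set: DMSO negative control and −SF1 background wells; Replicates: one test per compound.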
ROCK2 blocker: inhibitors of human Rho kinase 2; inhibition, % at 6 µM; O75116; 60,000 compounds, 0.35% hits; purified ROCK2, Kinase-Glo ATP depletion luminescence;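 active = inhibition above the screen-wide mean inhibition plus 3 SD, cut at about 18% in these data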
JNK3 blocker: JNK3 (human) kinase inhibition | P53779 | purified JNK3 kinase activity, HTS | inhibition, % at 8 µM | 60,000 compounds, 0.61% hits; in the data active = inhibition above about 17%
RORa activator: activators of human nuclear receptor RORA; CHO-K1 Gal4-RORA LBD luciferase reporter, luminescence; percent increase over mock-subtracted basal signal; P35398; 65,000 compounds, 1.5% hits; activation, % at 10 µM; AID 560;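 active = activation above the mean of all tested compounds plus 3 SD, cut at about 49% in these data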
PKA kinase inh: blocks human protein kinase A activity; P17612; PKA Kemptide phosphorylation, Kinase-Glo ATP luminescence; inhibition, % at 6 µM; 65,000 compounds, 0.1% hits; AID 524;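 active = inhibition above the screen-wide mean inhibition plus 3 SD, cut at about 21% in these data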
WNV NS2B-NS3 inh: blocks West Nile virus NS2B-NS3 protease activity; P06935; WNV NS2B-NS3 protease, fluorogenic substrate Ex360/Em465; stronger effect = lower value; z-score (concentration not given with the values); 65,000 compounds, 0.18% hits; AID 577; in the data active = z-score below about -3
Target sequence (P06935 1371-1501 limits assumed): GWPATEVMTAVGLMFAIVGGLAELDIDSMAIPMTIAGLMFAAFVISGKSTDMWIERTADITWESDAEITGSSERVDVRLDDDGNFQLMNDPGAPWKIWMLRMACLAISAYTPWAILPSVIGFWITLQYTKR
Target sequence (P06935 1502-1679 limits assumed): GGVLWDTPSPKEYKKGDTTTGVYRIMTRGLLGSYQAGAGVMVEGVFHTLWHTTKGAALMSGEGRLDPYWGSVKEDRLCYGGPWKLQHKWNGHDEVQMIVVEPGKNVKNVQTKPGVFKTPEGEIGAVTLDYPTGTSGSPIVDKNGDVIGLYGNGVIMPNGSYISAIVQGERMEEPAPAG
Numbers stand for hits. Compounds with a hit are over-represented: about 3.4% of the library has one in this group of screens.

For Fc1cc2nccnc2cc1N1CCSCC1 the results were SF-1 act inactive, ROCK2 blocker inactive, JNK3 blocker 22.5, RORa activator inactive, PKA kinase inh inactive and WNV NS2B-NS3 inh inactive.
`COc1ccc(OC)c(S(=O)(=O)N2CCC(C(=O)N3CCc4ccccc4C3)CC2)c1` gave SF-1 act inactive, ROCK2 blocker inactive, JNK3 blocker inactive, RORa activator inactive, PKA kinase inh inactive and WNV NS2B-NS3 inh inactive.
`O=S(=O)(Nc1ncnc2c1oc1ccccc12)c1ccc(Cl)s1` gave SF-1 act inactive, ROCK2 blocker inactive, JNK3 blocker inactive, RORa activator inactive, PKA kinase inh inactive and WNV NS2B-NS3 inh inactive.
Screening COc1ccc(OC)c(S(=O)(=O)N2CCN(C34CC5CC(CC(C5)C3)C4)CC2)c1 returned SF-1 act inactive, ROCK2 blocker inactive, JNK3 blocker inactive, RORa activator inactive, PKA kinase inh inactive and WNV NS2B-NS3 inh inactive.
CCCCOC(=O)c1ccc(NC(=O)C(CCS(C)(=O)=O)NC(C)=O)cc1 (stereo not given) was read as SF-1 act inactive, ROCK2 blocker inactive, JNK3 blocker inactive, RORa activator inactive, PKA kinase inh inactive and WNV NS2B-NS3 inh inactive.
`NC(=O)c1sc2nc(N3CCCCC3)c3c(c2c1N)CCCC3` gave SF-1 act inactive, ROCK2 blocker 42, JNK3 blocker inactive, RORa activator inactive, PKA kinase inh 27 and WNV NS2B-NS3 inh inactive.
For O=c1n(Cc2ccc(Cl)cc2)c2sc3c(c2c2ncnn12)CCCC3 the results were SF-1 act inactive, ROCK2 blocker inactive, JNK3 blocker inactive, RORa activator inactive, PKA kinase inh inactive and WNV NS2B-NS3 inh inactive.
Cc1ccc(-n2ncc3c(=O)n(Cc4ccccn4)cnc32)cc1C was read as SF-1 act inactive, ROCK2 blocker inactive, JNK3 blocker inactive, RORa activator inactive, PKA kinase inh inactive and WNV NS2B-NS3 inh inactive.
CCOC(=O)c1ccc(NC(=O)c2nn(C)cc2Br)cc1 was read as SF-1 act inactive, ROCK2 blocker inactive, JNK3 blocker inactive, RORa activator 76, PKA kinase inh inactive and WNV NS2B-NS3 inh inactive.
CCn1cc(C(=O)OCC(=O)NCc2ccc3c(c2)OCO3)c(=O)c2ccc(C)nc21 was read as SF-1 act inactive, ROCK2 blocker inactive, JNK3 blocker inactive, RORa activator inactive, PKA kinase inh inactive and WNV NS2B-NS3 inh inactive.
Screening c1csc(CNc2ncnc3sccc23)c1 returned SF-1 act inactive, RORa activator inactive, PKA kinase inh inactive and WNV NS2B-NS3 inh inactive.
CCN1C=C(Cc2cccs2)C2=C(C1)C(c1cccs1)C(C#N)=C(N)O2 (stereo not given) was read as SF-1 act inactive, ROCK2 blocker inactive, JNK3 blocker inactive, RORa activator inactive, PKA kinase inh inactive and WNV NS2B-NS3 inh inactive.
O=C(NCCCN1CCN(c2ccccc2F)CC1)C1CCC(=O)N1C1CCCC1 (stereo not given) was read as SF-1 act inactive, ROCK2 blocker inactive, JNK3 blocker inactive, RORa activator inactive, PKA kinase inh inactive and WNV NS2B-NS3 inh inactive.
`CCOC(=O)CC(=O)CSc1nnc2c(n1)[nH]c1ccccc12` gave SF-1 act 53, ROCK2 blocker inactive, JNK3 blocker inactive, RORa activator inactive, PKA kinase inh inactive and WNV NS2B-NS3 inh inactive.
For O=CNC(=O)c1ccccc1C(=O)O the results were SF-1 act inactive, ROCK2 blocker inactive, JNK3 blocker inactive, RORa activator inactive, PKA kinase inh inactive and WNV NS2B-NS3 inh inactive.
For COc1ccc(S(=O)(=O)N2Cc3ccccc3CC2C(=O)N2CCOCC2)cc1OC (stereo not given) the results were SF-1 act inactive, ROCK2 blocker inactive, JNK3 blocker inactive, RORa activator inactive, PKA kinase inh inactive and WNV NS2B-NS3 inh inactive.
COc1cc(C)c(C(C)C)cc1S(=O)(=O)n1cnc(C)c1 was read as SF-1 act inactive, ROCK2 blocker inactive, JNK3 blocker inactive, RORa activator 79.8, PKA kinase inh inactive and WNV NS2B-NS3 inh inactive.
For COc1ccc2c(c1OC)C(=O)N1c3ccccc3C(=O)N(c3ccccc3F)C21 (stereo not given) the results were SF-1 act inactive, ROCK2 blocker inactive, JNK3 blocker inactive, RORa activator inactive, PKA kinase inh inactive and WNV NS2B-NS3 inh inactive.
COc1ccc(-c2cc(-c3ccc(OC)cc3)[nH]n2)cc1 was read as SF-1 act inactive, ROCK2 blocker inactive, JNK3 blocker inactive, RORa activator 65, PKA kinase inh inactive and WNV NS2B-NS3 inh inactive.
Screening CN(C)C(=O)CSc1nnc(C23CC4CC(CC(C4)C2)C3)o1 returned SF-1 act 88, ROCK2 blocker inactive, JNK3 blocker inactive, RORa activator inactive, PKA kinase inh inactive and WNV NS2B-NS3 inh inactive.
`O=C(Nc1ccc(Cl)cc1)NC1CCCC1Cc1ccco1` (stereo not given) gave SF-1 act inactive, ROCK2 blocker inactive, JNK3 blocker inactive, RORa activator inactive, PKA kinase inh inactive and WNV NS2B-NS3 inh -4.85.
Cc1ccc(C(N)=S)c(C)c1 was read as SF-1 act inactive, ROCK2 blocker inactive, JNK3 blocker inactive, RORa activator inactive, PKA kinase inh inactive and WNV NS2B-NS3 inh inactive.
CCOC(=O)c1ccc(NC(=O)N(CC)CC)cc1 was read as SF-1 act 63, RORa activator inactive, PKA kinase inh inactive and WNV NS2B-NS3 inh inactive.
Screening O=c1c(-c2ccc(F)cc2)coc2c3c(ccc12)OCCO3 returned SF-1 act 63, ROCK2 blocker inactive, JNK3 blocker inactive, RORa activator inactive, PKA kinase inh inactive and WNV NS2B-NS3 inh inactive.
Screening COc1ccc2sc(NC(C)=O)nc2c1 returned SF-1 act 50, ROCK2 blocker inactive, JNK3 blocker inactive, RORa activator 56, PKA kinase inh inactive and WNV NS2B-NS3 inh inactive.
Screening CC(=O)Nc1nc(C)c(-c2csc(Nc3ccc(O)cc3)n2)s1 returned SF-1 act inactive, ROCK2 blocker inactive, JNK3 blocker 18, RORa activator inactive, PKA kinase inh inactive and WNV NS2B-NS3 inh inactive.
Screening COc1ccc2c(c1OC)C(=O)N1c3cccc(Cl)c3C(=O)OC21 (stereo not given) returned SF-1 act inactive, ROCK2 blocker inactive, JNK3 blocker inactive, RORa activator inactive, PKA kinase inh inactive and WNV NS2B-NS3 inh inactive.
Screening O=C(CN1CCOCC1)N1CCN(C(=O)CN2CCOCC2)CC1 returned SF-1 act inactive, ROCK2 blocker inactive, JNK3 blocker inactive, RORa activator inactive, PKA kinase inh inactive and WNV NS2B-NS3 inh inactive.
CCN(CC)S(=O)(=O)c1ccc2[nH]cc(C(=O)NCCC3=CCCCC3)c(=O)c2c1 was read as SF-1 act inactive, RORa activator inactive, PKA kinase inh inactive and WNV NS2B-NS3 inh inactive.
`O=C(CN(C(=O)CSc1nnc(COc2ccccc2)o1)c1ccc(F)cc1)NC1CCCCC1` gave SF-1 act inactive, ROCK2 blocker inactive, JNK3 blocker inactive, RORa activator inactive, PKA kinase inh inactive and WNV NS2B-NS3 inh inactive.
Cc1cc(N)c(-n2cc3c(=O)n(C)c(=O)n(C)c3c2)cc1C was read as SF-1 act inactive, ROCK2 blocker inactive, JNK3 blocker inactive, RORa activator 54, PKA kinase inh inactive and WNV NS2B-NS3 inh inactive.
